Results published in ChEMBL document CHEMBL5696442, “Discovery of type II inhibitors of TGFβ-activated kinase 1 (TAK1) and mitogen-activated protein kinase kinase kinase kinase 2 (MAP4K2)” (J Med Chem, 2015).

How the values were obtained:
Format in all cases: cell-based
[1] = target: Serine/threonine-protein kinase WNK1 (Homo sapiens) (UniProt Q9H4A3); test: Inhibition of Wnk1 Lys2 labeling site in human A-375 cells at 0.05 uM by KiNativ Profiling analysis relative to control
[2] = target: Mitogen-activated protein kinase kinase kinase kinase 4 (Homo sapiens, UniProt O95819); test: Inhibition of ZC1/HGK Lys1 labeling site in human A-375 cells at 0.5 uM by KiNativ Profiling analysis relative to control
Sequence of Mitogen-activated protein kinase kinase kinase kinase 4 (O95819 2-1239 limits assumed): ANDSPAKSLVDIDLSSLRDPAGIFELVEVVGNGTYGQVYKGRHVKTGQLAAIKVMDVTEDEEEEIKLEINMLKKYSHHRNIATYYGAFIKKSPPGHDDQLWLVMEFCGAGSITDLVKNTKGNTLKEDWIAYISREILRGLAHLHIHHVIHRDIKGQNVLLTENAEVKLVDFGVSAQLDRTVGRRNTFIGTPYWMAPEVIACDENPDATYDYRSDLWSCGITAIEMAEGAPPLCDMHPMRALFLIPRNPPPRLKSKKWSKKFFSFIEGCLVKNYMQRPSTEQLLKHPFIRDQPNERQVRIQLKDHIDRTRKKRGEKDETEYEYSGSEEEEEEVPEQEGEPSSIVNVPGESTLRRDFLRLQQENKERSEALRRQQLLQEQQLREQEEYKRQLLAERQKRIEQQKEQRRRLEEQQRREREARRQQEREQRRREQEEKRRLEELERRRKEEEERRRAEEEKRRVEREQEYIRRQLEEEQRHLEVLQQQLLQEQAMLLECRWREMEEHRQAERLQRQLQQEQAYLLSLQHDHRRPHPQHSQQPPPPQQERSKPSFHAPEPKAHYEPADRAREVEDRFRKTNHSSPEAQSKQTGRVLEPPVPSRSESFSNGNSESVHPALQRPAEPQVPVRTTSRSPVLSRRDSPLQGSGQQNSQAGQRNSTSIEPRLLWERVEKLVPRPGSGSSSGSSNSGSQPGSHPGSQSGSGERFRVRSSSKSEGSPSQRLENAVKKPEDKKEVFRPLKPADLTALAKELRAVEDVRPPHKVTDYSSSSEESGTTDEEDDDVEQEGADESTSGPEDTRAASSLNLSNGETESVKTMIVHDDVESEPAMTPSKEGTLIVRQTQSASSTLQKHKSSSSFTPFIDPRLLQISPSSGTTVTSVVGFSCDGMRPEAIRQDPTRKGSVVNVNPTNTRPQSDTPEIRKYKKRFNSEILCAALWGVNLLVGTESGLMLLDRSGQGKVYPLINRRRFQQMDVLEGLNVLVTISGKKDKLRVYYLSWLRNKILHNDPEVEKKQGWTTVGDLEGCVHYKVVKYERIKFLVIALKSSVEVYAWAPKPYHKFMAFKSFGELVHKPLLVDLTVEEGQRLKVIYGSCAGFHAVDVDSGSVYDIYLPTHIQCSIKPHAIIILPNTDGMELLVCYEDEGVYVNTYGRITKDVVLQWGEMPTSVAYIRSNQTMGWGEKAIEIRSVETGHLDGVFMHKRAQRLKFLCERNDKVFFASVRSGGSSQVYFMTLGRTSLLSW

[3] = target: T1, Serine/threonine-protein kinase TBK1 (Homo sapiens) (UniProt Q9UHD2); test: Inhibition of TBK1 Lys2 labeling site in human A-375 cells at 0.05 uM by KiNativ Profiling analysis relative to control
T1 sequence (whole entry): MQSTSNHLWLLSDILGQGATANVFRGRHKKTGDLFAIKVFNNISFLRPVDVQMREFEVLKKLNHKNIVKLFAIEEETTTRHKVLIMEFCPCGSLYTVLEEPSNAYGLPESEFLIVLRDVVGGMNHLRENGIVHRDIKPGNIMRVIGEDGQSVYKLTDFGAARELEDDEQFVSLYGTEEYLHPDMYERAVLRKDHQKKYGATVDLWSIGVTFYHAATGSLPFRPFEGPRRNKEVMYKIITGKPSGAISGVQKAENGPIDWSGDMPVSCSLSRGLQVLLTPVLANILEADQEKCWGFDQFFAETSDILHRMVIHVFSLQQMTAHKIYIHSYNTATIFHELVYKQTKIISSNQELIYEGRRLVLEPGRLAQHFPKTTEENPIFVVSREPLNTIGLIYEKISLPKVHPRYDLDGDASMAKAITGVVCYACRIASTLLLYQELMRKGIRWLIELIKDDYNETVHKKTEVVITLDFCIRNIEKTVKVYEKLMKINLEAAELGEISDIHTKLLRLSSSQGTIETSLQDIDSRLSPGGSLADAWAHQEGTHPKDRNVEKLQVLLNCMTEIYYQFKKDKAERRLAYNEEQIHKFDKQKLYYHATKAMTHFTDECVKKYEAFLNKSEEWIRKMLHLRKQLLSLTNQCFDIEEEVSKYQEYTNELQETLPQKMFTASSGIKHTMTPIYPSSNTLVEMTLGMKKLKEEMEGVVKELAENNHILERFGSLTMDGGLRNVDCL

[4] = target: Serine/threonine-protein kinase tousled-like 2 (Homo sapiens) (UniProt Q86UE8); test: Inhibition of TLK2 Lys1 labeling site in human A-375 cells at 5 uM by KiNativ Profiling analysis relative to control
[5] = target: Tyrosine-protein kinase Fer (Homo sapiens, UniProt P16591); test: Inhibition of FER Lys1 labeling site harbouring DKTSVAVKTCKEDLPQELK in human A-375 cells at 5 uM by KiNativ Profiling analysis relative to control
[6] = target: RAC-gamma serine/threonine-protein kinase (Homo sapiens) (UniProt Q9Y243); test: Inhibition of AKT3 ATP Loop labeling site in human A-375 cells at 0.05 uM by KiNativ Profiling analysis relative to control
Sequence of RAC-gamma serine/threonine-protein kinase (Homo sapiens) (Q9Y243 whole entry, canonical isoform): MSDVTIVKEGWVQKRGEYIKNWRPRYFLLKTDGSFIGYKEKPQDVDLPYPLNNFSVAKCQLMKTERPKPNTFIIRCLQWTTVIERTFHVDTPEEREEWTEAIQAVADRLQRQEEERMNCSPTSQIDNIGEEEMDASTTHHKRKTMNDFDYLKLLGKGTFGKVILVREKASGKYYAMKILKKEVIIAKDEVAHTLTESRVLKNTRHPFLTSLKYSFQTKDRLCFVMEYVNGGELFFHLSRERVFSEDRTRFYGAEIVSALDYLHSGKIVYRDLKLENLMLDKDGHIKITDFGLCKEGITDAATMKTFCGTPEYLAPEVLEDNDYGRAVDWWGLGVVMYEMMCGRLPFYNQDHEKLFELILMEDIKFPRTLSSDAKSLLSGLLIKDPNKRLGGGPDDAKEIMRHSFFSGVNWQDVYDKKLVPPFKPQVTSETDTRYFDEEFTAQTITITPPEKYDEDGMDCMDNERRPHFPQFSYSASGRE

[7] = target: Phosphatidylinositol 4,5-bisphosphate 3-kinase catalytic subunit beta isoform (Homo sapiens) (UniProt P42338); test: Inhibition of PIK3CB ATP labeling site in human A-375 cells at 0.05 uM by KiNativ Profiling analysis relative to control
[8] = target: T2, Serine/threonine-protein kinase Nek9 (Homo sapiens) (UniProt Q8TD19); test: Inhibition of NEK9 ACT labeling site in human A-375 cells at 0.5 uM by KiNativ Profiling analysis relative to control
T2 sequence (whole entry): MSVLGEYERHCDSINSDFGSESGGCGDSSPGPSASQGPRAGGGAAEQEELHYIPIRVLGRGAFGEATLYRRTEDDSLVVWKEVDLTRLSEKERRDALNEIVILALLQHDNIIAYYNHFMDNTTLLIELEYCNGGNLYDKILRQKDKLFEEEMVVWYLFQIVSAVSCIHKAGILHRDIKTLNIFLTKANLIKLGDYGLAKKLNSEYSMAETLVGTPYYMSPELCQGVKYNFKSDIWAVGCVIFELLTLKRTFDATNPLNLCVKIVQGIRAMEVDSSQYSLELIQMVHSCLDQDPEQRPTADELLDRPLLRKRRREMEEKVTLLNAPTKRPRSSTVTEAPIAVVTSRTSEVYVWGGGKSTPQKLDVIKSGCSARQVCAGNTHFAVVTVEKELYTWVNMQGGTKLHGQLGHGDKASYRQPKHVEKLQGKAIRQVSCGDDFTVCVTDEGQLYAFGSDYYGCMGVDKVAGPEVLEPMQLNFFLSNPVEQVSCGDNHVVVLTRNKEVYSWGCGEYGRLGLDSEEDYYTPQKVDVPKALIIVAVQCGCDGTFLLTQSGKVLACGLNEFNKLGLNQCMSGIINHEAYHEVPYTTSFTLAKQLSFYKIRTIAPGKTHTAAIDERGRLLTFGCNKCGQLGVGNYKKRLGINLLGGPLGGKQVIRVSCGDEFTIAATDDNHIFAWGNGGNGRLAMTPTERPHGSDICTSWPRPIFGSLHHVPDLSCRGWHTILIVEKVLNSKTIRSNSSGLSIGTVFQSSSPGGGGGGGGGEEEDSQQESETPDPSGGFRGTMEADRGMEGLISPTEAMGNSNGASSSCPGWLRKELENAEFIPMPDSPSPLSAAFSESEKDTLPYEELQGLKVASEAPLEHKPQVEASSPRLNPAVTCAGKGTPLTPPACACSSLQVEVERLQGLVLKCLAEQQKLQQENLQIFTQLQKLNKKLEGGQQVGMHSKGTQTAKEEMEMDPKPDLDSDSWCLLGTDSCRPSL

[9] = target: 5'-AMP-activated protein kinase catalytic subunit alpha-1 (Homo sapiens) (UniProt Q13131); test: Inhibition of AMPKa1 Lys1 labeling site in human A-375 cells at 5 uM by KiNativ Profiling analysis relative to control
Sequence of 5'-AMP-activated protein kinase catalytic subunit alpha-1 (Homo sapiens) (Q13131 whole entry, looked up): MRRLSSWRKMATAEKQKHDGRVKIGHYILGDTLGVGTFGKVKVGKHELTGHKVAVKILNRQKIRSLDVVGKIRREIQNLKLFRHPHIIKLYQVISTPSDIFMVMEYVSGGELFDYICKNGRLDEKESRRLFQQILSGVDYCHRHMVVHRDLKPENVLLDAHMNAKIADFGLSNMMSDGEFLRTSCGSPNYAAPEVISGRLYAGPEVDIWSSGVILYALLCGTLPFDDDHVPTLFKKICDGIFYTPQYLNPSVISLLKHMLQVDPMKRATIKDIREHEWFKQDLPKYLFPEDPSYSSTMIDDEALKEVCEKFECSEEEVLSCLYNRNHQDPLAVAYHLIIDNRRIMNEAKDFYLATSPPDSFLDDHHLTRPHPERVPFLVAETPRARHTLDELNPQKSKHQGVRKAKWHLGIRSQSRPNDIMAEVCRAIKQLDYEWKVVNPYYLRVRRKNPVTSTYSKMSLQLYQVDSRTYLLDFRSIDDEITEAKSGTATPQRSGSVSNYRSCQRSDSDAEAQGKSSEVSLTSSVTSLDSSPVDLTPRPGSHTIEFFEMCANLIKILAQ
Procedure, shortened: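 Live A375 melanoma cells were treated with compound at 5 or 0.5 μM, then lysed. The lysates were labeled with a lysine-reactive ATP or ADP-biotin probe. Kinase protection from probe labeling was measured by KiNativ.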

Sequence of Serine/threonine-protein kinase WNK1 (Homo sapiens) (Q9H4A3 whole entry, looked up): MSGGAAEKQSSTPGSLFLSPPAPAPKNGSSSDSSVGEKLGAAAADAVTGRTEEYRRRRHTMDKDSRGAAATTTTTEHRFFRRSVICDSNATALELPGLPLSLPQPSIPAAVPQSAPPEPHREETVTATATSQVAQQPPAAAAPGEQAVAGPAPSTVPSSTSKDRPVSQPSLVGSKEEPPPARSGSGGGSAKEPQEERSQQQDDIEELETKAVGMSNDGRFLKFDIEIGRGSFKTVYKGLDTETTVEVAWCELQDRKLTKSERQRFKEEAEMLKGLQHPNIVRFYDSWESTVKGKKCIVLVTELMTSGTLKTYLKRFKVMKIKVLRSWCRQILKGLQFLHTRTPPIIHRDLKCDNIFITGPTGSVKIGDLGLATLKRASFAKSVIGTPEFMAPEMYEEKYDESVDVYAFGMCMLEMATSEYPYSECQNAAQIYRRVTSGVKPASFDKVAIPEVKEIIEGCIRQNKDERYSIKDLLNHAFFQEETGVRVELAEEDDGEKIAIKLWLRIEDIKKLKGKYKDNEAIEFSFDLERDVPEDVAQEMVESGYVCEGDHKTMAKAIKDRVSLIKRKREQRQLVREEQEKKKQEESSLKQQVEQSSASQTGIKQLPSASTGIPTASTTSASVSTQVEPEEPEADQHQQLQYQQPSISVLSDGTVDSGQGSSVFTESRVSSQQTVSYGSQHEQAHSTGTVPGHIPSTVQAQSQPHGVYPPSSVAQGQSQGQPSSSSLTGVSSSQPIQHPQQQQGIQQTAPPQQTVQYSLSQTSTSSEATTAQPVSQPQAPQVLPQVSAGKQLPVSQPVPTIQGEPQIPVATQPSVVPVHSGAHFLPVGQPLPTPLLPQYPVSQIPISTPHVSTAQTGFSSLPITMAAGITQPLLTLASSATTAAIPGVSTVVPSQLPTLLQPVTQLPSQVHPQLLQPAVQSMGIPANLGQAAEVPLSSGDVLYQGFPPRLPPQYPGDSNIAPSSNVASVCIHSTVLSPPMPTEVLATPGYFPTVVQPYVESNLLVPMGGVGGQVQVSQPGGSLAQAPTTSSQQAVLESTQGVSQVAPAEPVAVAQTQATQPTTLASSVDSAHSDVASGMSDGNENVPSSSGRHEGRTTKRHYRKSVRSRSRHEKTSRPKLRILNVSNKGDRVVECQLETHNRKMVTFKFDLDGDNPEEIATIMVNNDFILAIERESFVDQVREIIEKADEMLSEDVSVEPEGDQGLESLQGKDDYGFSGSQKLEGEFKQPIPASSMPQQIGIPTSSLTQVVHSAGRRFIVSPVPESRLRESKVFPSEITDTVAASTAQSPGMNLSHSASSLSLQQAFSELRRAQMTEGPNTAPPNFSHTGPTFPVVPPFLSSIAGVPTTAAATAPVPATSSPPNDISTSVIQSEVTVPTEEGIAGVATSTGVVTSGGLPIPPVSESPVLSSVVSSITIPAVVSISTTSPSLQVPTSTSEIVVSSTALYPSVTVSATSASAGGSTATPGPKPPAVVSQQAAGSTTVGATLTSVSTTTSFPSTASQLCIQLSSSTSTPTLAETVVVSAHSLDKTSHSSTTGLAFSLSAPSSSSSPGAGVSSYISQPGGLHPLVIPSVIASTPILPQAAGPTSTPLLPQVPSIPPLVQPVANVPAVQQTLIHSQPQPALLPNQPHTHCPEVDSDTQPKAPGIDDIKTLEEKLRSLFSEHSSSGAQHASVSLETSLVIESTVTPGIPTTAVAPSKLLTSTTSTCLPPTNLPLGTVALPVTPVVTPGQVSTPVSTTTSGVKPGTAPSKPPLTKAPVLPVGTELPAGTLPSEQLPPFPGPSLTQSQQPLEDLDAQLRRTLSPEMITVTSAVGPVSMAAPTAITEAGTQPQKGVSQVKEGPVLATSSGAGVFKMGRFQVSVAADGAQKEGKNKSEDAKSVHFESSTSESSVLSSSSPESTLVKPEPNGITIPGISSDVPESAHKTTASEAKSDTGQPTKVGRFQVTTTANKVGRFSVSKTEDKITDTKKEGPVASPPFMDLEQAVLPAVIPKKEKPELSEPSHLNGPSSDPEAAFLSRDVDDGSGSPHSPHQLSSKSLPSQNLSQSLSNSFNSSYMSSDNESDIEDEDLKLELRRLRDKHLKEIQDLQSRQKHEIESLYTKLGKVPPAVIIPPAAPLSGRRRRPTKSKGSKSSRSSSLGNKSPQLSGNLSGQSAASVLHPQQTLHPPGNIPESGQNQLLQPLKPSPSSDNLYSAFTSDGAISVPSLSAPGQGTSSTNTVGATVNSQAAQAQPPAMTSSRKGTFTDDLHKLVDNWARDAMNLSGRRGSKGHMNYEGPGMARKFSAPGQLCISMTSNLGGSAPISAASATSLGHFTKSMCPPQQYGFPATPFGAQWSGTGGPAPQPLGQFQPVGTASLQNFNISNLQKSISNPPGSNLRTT

Structure (SMILES): CCN1CCN(Cc2ccc(NC(=O)c3ccc(C)c(Oc4ccnc5[nH]ccc45)c3)cc2C(F)(F)F)CC1
- inhibition [1]: -3.5%
- inhibition [2]: 75.6%
- inhibition [3]: 29.2%
- inhibition [4]: 17.7%
- inhibition [5]: 98.1%
- inhibition [6]: -3.9%
- inhibition [7]: 3.1%
- inhibition [8]: -2.4%
- inhibition [9]: 11.6%

Structure (SMILES): CCN1CCN(Cc2ccc(NC(=O)c3ccc(C)c(/C=C/c4cnc5[nH]ccc5c4OC)c3)cc2C(F)(F)F)CC1
- inhibition [1]: 7.1%
- inhibition [2]: 26.3%
- inhibition [3]: 19.8%
- inhibition [4]: 27.5%
- inhibition [5]: 80.3%
- inhibition [6]: 20.9%
- inhibition [7]: 38.5%
- inhibition [8]: -3.8%
- inhibition [9]: 37%
